Laboratory results: ChEMBL document CHEMBL2146394, “Design and synthesis of pyrrolo[3,2-d]pyrimidine HER2/EGFR dual inhibitors: improvement of the physicochemical and pharmacokinetic profiles for potent in vivo anti-tumor efficacy” (Bioorg Med Chem, 2012)

How the values were obtained:
[1] = Apparent permeability across apical to basolateral side in human Caco2 cells at 10 umol/L; type: ADME, cell-based; conditions: Caco-2
Procedure, shortened: (§1)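 Confluent Caco-2 monolayers on collagen-coated polycarbonate Transwell membranes. HBSS with 10 mmol/L HEPES, 15 mmol/L glucose and 1% BSA, pH 7.3–7.5. Compound dosed at 10 µmol/L apically (A→B) or basolaterally (B→A), 37 °C, 5% CO₂. Receivers sampled at 1 and 2 h; LC/MS/MS. Papp from receiver concentration slope; duplicates.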

[2] = Metabolic stability in human hepatic microsomes at 1 umol/L after 20 mins; type: ADME; conditions: liver microsomes, read-out: Stability
Procedure, shortened: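 Human liver microsomes (0.2 mg/mL protein) with 1 µmol/L compound in 50 mmol/L phosphate pH 7.4 plus an NADPH-generating system (glucose-6-phosphate, β-NADP⁺, G6PDH, MgCl₂). Incubated at 37 °C for 0 and 20 min, stopped with acetonitrile, duplicates. Remaining compound measured by HPLC with photodiode array detection.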

BT-474 [3] = test: Antitumor activity against human BT474 cells xenografted in BALB/c nu/nu mouse at 100 mg/kg, po bid administered 14 days measured on day 31 relative to control; type: functional
Procedure, shortened: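 BT-474 xenografts: 1×10⁷ cells in Matrigel implanted subcutaneously into the right flank of female BALB/c nu/nu mice. Estradiol dipropionate 0.25 mg given intramuscularly on days 0 and 7. Tumours of 200–300 mm³ used. Dosing 100 mg/kg orally bid in 0.5% methylcellulose for 14 days. Volume a×b²/2 by calipers. T/C (%) compared at day 31.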

BT-474 [4] = test: Growth inhibition of HER2 over-expressing human BT474 cells after 5 days; type: functional; conditions: BT-474, 120 h
Procedure, shortened: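 BT-474 cells kept in RPMI 1640 with 10% heat-inactivated FBS. Seeded at 3×10⁴ cells/well and allowed to attach overnight. Treated continuously with compound for 5 days. Live cells counted with a particle analyzer; GI₅₀ derived.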

[5] = Metabolic stability in mouse hepatic microsomes at 1 umol/L after 20 mins; type: ADME; conditions: liver microsomes, read-out: Stability
[6] = target: Epidermal growth factor receptor (Homo sapiens, UniProt P00533); test: Inhibition of human N-terminal DYKDDDD tagged EGFR cytoplasmic domain amino acid 669 to 1210 expressed in baculovirus after 5 mins by scintillation counter
[7] = target: Receptor tyrosine-protein kinase erbB-2 (Homo sapiens, UniProt P04626); test: Inhibition of human N-terminal DYKDDDD tagged HER2 cytoplasmic domain amino acid 676 to 1255 expressed in baculovirus after 5 mins by scintillation counter
Procedure, shortened: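 FLAG-purified HER2 cytoplasmic domain in 50 mmol/L Tris-HCl pH 7.5, 5 mmol/L MnCl₂, 0.01% Tween-20, 2 mmol/L DTT, with poly-Glu-Tyr (4:1) and [γ-³²P]ATP. Compound and enzyme preincubated 5 min at room temperature; reaction started with ATP, 10 min at room temperature. Stopped with 10% TCA, filter-harvested, washed with 3% phosphoric acid, scintillation counted.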

[8] = Apparent permeability across basolateral to apical side in human Caco2 cells at 10 umol/L; type: ADME, cell-based; conditions: Caco-2; procedure, shortened: as §1

Receptor tyrosine-protein kinase erbB-2, sequence (P04626 whole entry, the tested form may be a part): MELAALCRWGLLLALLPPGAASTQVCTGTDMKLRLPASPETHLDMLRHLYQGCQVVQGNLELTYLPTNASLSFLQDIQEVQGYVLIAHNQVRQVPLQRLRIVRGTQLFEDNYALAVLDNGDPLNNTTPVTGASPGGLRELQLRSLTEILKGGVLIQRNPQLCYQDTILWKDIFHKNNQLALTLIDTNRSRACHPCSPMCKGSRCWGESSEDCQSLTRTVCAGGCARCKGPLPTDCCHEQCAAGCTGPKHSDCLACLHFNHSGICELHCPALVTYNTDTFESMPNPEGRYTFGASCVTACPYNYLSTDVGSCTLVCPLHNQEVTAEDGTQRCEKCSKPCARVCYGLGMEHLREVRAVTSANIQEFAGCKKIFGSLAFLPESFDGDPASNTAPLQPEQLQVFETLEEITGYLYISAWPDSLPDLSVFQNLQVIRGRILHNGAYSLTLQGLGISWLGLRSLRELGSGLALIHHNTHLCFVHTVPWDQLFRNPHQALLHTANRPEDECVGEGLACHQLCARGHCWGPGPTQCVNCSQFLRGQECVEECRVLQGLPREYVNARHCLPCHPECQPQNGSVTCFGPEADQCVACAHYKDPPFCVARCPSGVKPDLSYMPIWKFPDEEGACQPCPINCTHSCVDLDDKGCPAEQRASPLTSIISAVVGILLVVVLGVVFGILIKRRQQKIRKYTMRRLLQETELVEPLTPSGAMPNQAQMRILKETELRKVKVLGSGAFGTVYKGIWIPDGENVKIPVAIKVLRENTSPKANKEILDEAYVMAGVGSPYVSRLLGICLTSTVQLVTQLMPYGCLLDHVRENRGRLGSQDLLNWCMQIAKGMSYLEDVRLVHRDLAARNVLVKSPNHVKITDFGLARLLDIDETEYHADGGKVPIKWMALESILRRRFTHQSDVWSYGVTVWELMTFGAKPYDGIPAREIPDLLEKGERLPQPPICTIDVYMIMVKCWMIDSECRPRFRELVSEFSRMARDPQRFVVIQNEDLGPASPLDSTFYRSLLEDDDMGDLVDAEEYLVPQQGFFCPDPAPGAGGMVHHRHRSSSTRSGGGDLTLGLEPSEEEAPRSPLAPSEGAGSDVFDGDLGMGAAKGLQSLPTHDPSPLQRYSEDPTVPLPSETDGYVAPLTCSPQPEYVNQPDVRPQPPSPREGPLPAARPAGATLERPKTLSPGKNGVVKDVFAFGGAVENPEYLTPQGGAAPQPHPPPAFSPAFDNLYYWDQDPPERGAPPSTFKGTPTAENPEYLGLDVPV
Epidermal growth factor receptor, sequence (P00533 whole entry, the tested form may be a part): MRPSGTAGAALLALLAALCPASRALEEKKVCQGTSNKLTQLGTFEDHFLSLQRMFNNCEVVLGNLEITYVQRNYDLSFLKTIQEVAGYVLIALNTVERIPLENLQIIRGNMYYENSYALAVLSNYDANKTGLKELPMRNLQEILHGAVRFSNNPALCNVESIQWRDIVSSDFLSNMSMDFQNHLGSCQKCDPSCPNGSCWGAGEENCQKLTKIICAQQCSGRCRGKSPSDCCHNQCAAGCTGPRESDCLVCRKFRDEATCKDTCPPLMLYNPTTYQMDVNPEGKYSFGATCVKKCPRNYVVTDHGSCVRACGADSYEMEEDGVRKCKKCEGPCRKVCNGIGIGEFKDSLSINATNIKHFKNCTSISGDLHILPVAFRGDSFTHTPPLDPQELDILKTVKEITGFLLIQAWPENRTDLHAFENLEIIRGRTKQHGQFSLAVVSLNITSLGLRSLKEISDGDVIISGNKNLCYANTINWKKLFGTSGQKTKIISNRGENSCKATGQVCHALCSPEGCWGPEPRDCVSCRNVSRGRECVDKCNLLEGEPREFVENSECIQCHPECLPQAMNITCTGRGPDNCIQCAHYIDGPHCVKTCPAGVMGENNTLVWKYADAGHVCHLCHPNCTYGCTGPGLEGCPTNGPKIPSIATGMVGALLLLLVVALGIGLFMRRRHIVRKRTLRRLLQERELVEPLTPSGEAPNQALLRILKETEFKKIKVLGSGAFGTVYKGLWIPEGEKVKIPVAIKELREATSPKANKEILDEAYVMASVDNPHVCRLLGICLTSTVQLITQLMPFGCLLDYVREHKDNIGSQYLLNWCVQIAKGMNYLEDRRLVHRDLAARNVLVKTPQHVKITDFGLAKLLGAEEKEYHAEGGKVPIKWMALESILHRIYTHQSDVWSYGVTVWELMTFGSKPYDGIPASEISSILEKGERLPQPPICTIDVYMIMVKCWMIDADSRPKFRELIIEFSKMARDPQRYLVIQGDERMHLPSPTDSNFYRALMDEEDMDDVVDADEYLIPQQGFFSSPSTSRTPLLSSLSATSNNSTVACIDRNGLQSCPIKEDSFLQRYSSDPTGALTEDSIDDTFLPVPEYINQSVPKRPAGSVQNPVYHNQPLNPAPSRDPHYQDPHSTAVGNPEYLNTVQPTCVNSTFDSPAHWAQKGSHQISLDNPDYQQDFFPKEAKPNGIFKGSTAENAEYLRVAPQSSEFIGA

| SMILES | Papp A→B at 10 µM [1] | microsomal CLint at 1 µM [2] | T/C (BT-474 [3]) | GI50 (BT-474 [4]) | microsomal CLint at 1 µM [5] | IC50 [6] | IC50 [7] | Papp B→A at 10 µM [8] |
| --- | --- | --- | --- | --- | --- | --- | --- | --- |
| CC(C)(C(=O)NCCn1ccc2ncnc(Nc3ccc(Oc4cccc(C(F)(F)F)c4)c(Cl)c3)c21)S(C)(=O)=O | 2.87 ×10⁻⁶ cm/s | 38 µL/min/mg | 43% | 55 nM | 23 µL/min/mg | 47 nM | 17 nM | 4.26 ×10⁻⁶ cm/s |
| CS(=O)(=O)CC(=O)NCCn1ccc2ncnc(Nc3ccc(Oc4cccc(Cl)c4)c(Cl)c3)c21 | 0.67 ×10⁻⁶ cm/s | 11 µL/min/mg | – | 3.9 nM | – | 6.7 nM | 2.9 nM | 6.79 ×10⁻⁶ cm/s |
| CC(C(=O)NCCn1ccc2ncnc(Nc3ccc(Oc4cccc(Cl)c4)c(Cl)c3)c21)S(C)(=O)=O (stereo not drawn) | – | 4 µL/min/mg | – | 32 nM | – | 9.8 nM | 4.1 nM | – |
